# According to ChEMBL document CHEMBL1148614, “Synthesis and evaluation of 2-anilino-3-phenylsulfonyl-6-methylpyridines as corticotropin-releasing factor1 receptor ligands” (Bioorg Med Chem Lett, 2006):
# Tested on: not listed separately
# Assay: Bioavailability in Sprague-Dawley rat at 2.0 mg/kg, po
# Type: ADME, organism-based
# Details: in vivo
# How it was run: (§1)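 Cassette dosing in Sprague–Dawley rats (n = 3 per route). Oral dose 2 mg/kg, with plasma sampled at 0, 0.5, 1, 2, 4, 6, 8 and 24 h. Plasma drug levels measured by LC/MS/MS.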
row,bioavailability,SMILES
1,16%,COc1ccccc1COc1ccc(S(=O)(=O)c2ccc(C)nc2Nc2c(C)cc(C)cc2C)cc1
2,18%,Cc1cc(C)c(Nc2nc(C)ccc2S(=O)(=O)c2ccc(OCc3ccccc3)cc2)c(C)c1
3,35%,CCc1ccc(S(=O)(=O)c2ccc(C)nc2Nc2c(C)cc(C)cc2C)cc1

# Molecular target: T1, Corticotropin-releasing factor receptor 1 (Rattus norvegicus, UniProt P35353)
# T1 sequence (P35353 whole entry): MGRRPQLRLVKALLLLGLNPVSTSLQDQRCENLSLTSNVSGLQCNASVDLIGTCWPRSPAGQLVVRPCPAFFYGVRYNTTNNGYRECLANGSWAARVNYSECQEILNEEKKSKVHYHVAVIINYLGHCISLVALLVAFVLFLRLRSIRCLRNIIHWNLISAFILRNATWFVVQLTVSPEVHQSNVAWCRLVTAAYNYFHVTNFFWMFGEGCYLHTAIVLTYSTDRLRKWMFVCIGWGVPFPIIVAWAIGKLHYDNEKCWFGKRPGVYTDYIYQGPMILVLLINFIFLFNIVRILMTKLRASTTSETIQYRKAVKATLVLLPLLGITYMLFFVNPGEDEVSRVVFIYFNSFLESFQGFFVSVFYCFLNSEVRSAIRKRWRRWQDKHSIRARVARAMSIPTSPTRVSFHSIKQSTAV
# Assay: Displacement of [125I]Tyr-o-CRF from CRF1 receptor in rat frontal cortex homogenates
# Type: tissue-based
# Details: not given
row,Ki,SMILES
1,> 10000 nM,Cc1cc(C)c(Nc2nc(C)cc(C)c2S(=O)(=O)c2ccccc2)c(C)c1
2,198 nM,COc1ccc(S(=O)(=O)c2ccc(C)nc2Nc2c(C)cc(C)cc2C)cc1
3,75 nM,Cc1cc(C)c(Nc2nc(C)ccc2S(=O)(=O)c2ccc(OCc3cccc(C#N)c3)cc2)c(C)c1
4,1780 nM,Cc1ccc(S(=O)(=O)c2c(C)cc(C)nc2Nc2c(C)cc(C)cc2C)cc1
5,395 nM,Cc1cc(C)c(Nc2nc(C)ccc2S(=O)(=O)c2ccc(OCCCCC#N)cc2)c(C)c1
6,635 nM,Cc1cc(C)c(Nc2nc(C)ccc2S(=O)(=O)c2ccc(OCCCC#N)cc2)c(C)c1
7,145 nM,Cc1ccc(S(=O)(=O)c2ccc(C)nc2Nc2c(C)cc(C)cc2C)cc1
8,> 10000 nM,Cc1cc(C)c(Nc2nc(C)cc(C)c2S(=O)(=O)c2ccccc2C)c(C)c1
9,> 10000 nM,Cc1ccc(S(=O)(=O)c2ccc(Nc3c(C)cc(C)cc3C)nc2C)cc1
10,157 nM,Cc1cc(C)c(Nc2nc(C)ccc2S(=O)(=O)c2ccc(OCc3ccc(C#N)cc3)cc2)c(C)c1
11,857 nM,Cc1cc(C)c(Nc2nc(C)ccc2S(=O)(=O)Cc2ccc(Cl)cc2)c(C)c1
12,250 nM,Cc1cc(C)c(Nc2nc(C)ccc2S(=O)(=O)c2ccc(OCc3ccccn3)cc2)c(C)c1
13,17 nM,COc1ccccc1COc1ccc(S(=O)(=O)c2ccc(C)nc2Nc2c(C)cc(C)cc2C)cc1
14,268 nM,Cc1cc(C)c(Nc2nc(C)ccc2S(=O)(=O)c2ccc(OC(F)(F)F)cc2)c(C)c1
15,58 nM,COc1cccc(COc2ccc(S(=O)(=O)c3ccc(C)nc3Nc3c(C)cc(C)cc3C)cc2)c1
16,132 nM,Cc1cc(C)c(Nc2nc(C)ccc2S(=O)(=O)c2cccc(OCc3ccccc3)c2)c(C)c1
17,1080 nM,Cc1cc(C)c(Nc2nc(C)ccc2S(=O)(=O)c2ccc(CO)cc2)c(C)c1
18,49 nM,COC(=O)c1cccc(COc2ccc(S(=O)(=O)c3ccc(C)nc3Nc3c(C)cc(C)cc3C)cc2)c1
19,32 nM,Cc1cc(C)c(Nc2nc(C)ccc2S(=O)(=O)c2ccc(OCc3ccccc3)cc2)c(C)c1
20,5170 nM,Cc1cccc(S(=O)(=O)c2c(C)cc(C)nc2Nc2c(C)cc(C)cc2C)c1
21,34 nM,COc1cc(COc2ccc(S(=O)(=O)c3ccc(C)nc3Nc3c(C)cc(C)cc3C)cc2)cc(OC)c1
22,249 nM,COc1cccc(S(=O)(=O)c2ccc(C)nc2Nc2c(C)cc(C)cc2C)c1
23,119 nM,C=CCOc1ccc(S(=O)(=O)c2ccc(C)nc2Nc2c(C)cc(C)cc2C)cc1
24,52 nM,CCc1ccc(S(=O)(=O)c2ccc(C)nc2Nc2c(C)cc(C)cc2C)cc1

# Tested on: not listed separately
# Assay: Clearance in Sprague-Dawley rat at 0.5 mg/kg, iv
# Type: ADME, organism-based
# Parameters: dose 0.5 mg/kg, route intravenous
# Details: in vivo
row,clearance,SMILES
1,58.3 mL/min/kg,COc1ccccc1COc1ccc(S(=O)(=O)c2ccc(C)nc2Nc2c(C)cc(C)cc2C)cc1
2,78.3 mL/min/kg,Cc1cc(C)c(Nc2nc(C)ccc2S(=O)(=O)c2ccc(OCc3ccccc3)cc2)c(C)c1
3,86.7 mL/min/kg,CCc1ccc(S(=O)(=O)c2ccc(C)nc2Nc2c(C)cc(C)cc2C)cc1

# Tested on: not listed separately
# Assay: Cmax in Sprague-Dawley rat at 2.0 mg/kg, po
# Type: ADME, organism-based
# Parameters: dose 2 mg/kg, route oral
# Details: in vivo
# How it was run: as §1
row,Cmax,SMILES
1,48 nM,COc1ccccc1COc1ccc(S(=O)(=O)c2ccc(C)nc2Nc2c(C)cc(C)cc2C)cc1
2,42 nM,Cc1cc(C)c(Nc2nc(C)ccc2S(=O)(=O)c2ccc(OCc3ccccc3)cc2)c(C)c1
3,72 nM,CCc1ccc(S(=O)(=O)c2ccc(C)nc2Nc2c(C)cc(C)cc2C)cc1

# Tested on: not listed separately
# Assay: Half life in Sprague-Dawley rat at 0.5 mg/kg, iv
# Type: ADME, organism-based
# Parameters: dose 0.5 mg/kg, route intravenous
# Details: in vivo
row,half-life,SMILES
1,3.5 h,COc1ccccc1COc1ccc(S(=O)(=O)c2ccc(C)nc2Nc2c(C)cc(C)cc2C)cc1
2,3 h,Cc1cc(C)c(Nc2nc(C)ccc2S(=O)(=O)c2ccc(OCc3ccccc3)cc2)c(C)c1
3,5.1 h,CCc1ccc(S(=O)(=O)c2ccc(C)nc2Nc2c(C)cc(C)cc2C)cc1

# Tested on: Rattus norvegicus
# Assay: Volume of distribution in Sprague-Dawley rat at 0.5 mg/kg, iv
# Type: ADME, organism-based
# Parameters: dose 0.5 mg/kg, route intravenous
# Details: in vivo
row,Vss,SMILES
1,8 L/kg,COc1ccccc1COc1ccc(S(=O)(=O)c2ccc(C)nc2Nc2c(C)cc(C)cc2C)cc1
2,10 L/kg,Cc1cc(C)c(Nc2nc(C)ccc2S(=O)(=O)c2ccc(OCc3ccccc3)cc2)c(C)c1
3,25 L/kg,CCc1ccc(S(=O)(=O)c2ccc(C)nc2Nc2c(C)cc(C)cc2C)cc1

# Tested on: not listed separately
# Assay: AUC in Sprague-Dawley rat at 2.0 mg/kg, po
# Type: ADME, organism-based
# Parameters: dose 2 mg/kg, route oral
# Details: plasma
# How it was run: as §1
row,AUC,SMILES
1,0.176 µM·h,COc1ccccc1COc1ccc(S(=O)(=O)c2ccc(C)nc2Nc2c(C)cc(C)cc2C)cc1
2,0.167 µM·h,Cc1cc(C)c(Nc2nc(C)ccc2S(=O)(=O)c2ccc(OCc3ccccc3)cc2)c(C)c1
3,0.347 µM·h,CCc1ccc(S(=O)(=O)c2ccc(C)nc2Nc2c(C)cc(C)cc2C)cc1
